Assay outcomes from PubChem.
Compounds with a hit are over-represented: about 4.1% of the library has one in this group of screens.
SMARCA2 act = SMARCA2 function activation, primary screen. actives 1% (n = 370,000). MG213 cells, MMTV-luciferase reporter, dexamethasone, overnight. activation, % at 9.1 µM; in the data active means activation above about 7.8%;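 further: 0% = vehicle wells and 100% = reference activator wells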
Tb MetRS inh = blocks T. brucei methionyl-tRNA synthetase activity; purified T. brucei MetRS, ATP depletion, Kinase-Glo luminescence; inhibition, % at 11.9 µM; actives 0.4% (n = 360,000);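 active means inhibition above a per-plate cutoff of the control wells' mean inhibition plus 3 SD, cut at about 5.5% in these data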;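 further: 0% = DMSO wells median and 100% = median of wells with control inhibitor compound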
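Material: parasite MetRS enzyme / Replication: singlicate, one well per compound / Signal: luminescence of leftover ATP / Schedule: 2 h aminoacylation at 25 °C after 15 min preincubation / Medium: HEPES-MgCl2-KCl buffer plus DTT, spermine, BSA, pyrophosphatase / Doses: 11.9 µM single point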
H9c2 TAG inh = inhibitors of triacylglycerol accumulation. actives 0.66% (n = 230,000). inhibition, % at 12.5 µM. H9c2 cells, Nile Red lipid (TAG) fluorescence; cells loaded with 200 µM oleic acid. AID 651582;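 active means pattern-corrected inhibition of lipid staining of at least 50% with the nuclear-stain viability signal not falling by more than 50%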;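 further: 0% = DMSO wells and 100% = triacsin C control wells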
Efflux pump inh = inhibitors of Candida antifungal efflux pumps expressed in yeast; S. cerevisiae Candida pump triplex, Nile Red efflux; inhibition, % at 10 µM; actives 0.44% (n = 330,000); AID 485275;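 active means plate passing quality check with inhibition over a set limit, or well fluorescence over plate mean plus 4 SD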;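 further: Nile Red retained in pooled yeast measured as flow cytometry median fluorescence; 0% = buffer negative control and 100% = Enniatin B positive control; higher means more Nile Red kept so more efflux inhibition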
AHR activator = human AHR activation. P35869. AHR-responsive luciferase reporter cells, luminescence. activation, % at 5 µM. actives 2.5% (n = 320,000). AID 2796; in the data active means activation above about 47%;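 further: 0% = vehicle wells and 100% = reference agonist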
SMARCA2 act conf = SMARCA2 activation, confirmation screen; shares compounds with SMARCA2 act; MG213 cells, MMTV-luciferase with dexamethasone, luminescence, overnight; MG213 cells expressing E1A, Rb sequestered; DMSO wells 0%, reference activator 100%; activation, % at 9.1 µM; actives 30% (n = 3,500); AID 652260;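 active means activation above its plate's cutoff, the mean activation of tested wells plus 3 SD, cut at about 7.9% in these data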
VP16 Luc act = counter-screen for SMARCA2 activators: GAL4-VP16 luciferase reporter activation | HEK293 GAL4-VP16 pG5luc reporter, luciferase luminescence; scaled: DMSO wells 0%, SAHA wells 100% | activation, % at 9.1 µM | actives 41% (n = 3,500) | AID 686939 | shares compounds with SMARCA2 act;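 active means activation above the solvent-only control well mean plus 3 SD, averaged across control plates, cut at about 5.2% in these data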
* = called active by the depositor; ! = repeats disagree.

How did CCOC(=O)[C@H]1[C@H]2COc3ccc(OC)cc3[C@@H]2N2C(=O)c3ccc(Cl)cc3NC(=O)[C@@]12C do in these assays?
SMARCA2 act: 1; Tb MetRS inh: 0; H9c2 TAG inh: -11; AHR activator: 2

What do the screens show for `COc1cccc(C2c3[nH]c4ccccc4c3CCN2C(=O)Cn2cncn2)c1OC` (stereo not drawn)?
SMARCA2 act: -4; Tb MetRS inh: 0; H9c2 TAG inh: -9; Efflux pump inh: 0; AHR activator: 14

What do the screens show for `COc1ccc(-c2nsc3c(N4CCN(C(=O)c5ccco5)CC4)ncnc23)cc1`?
SMARCA2 act: 4; Tb MetRS inh: 1; H9c2 TAG inh: -12; Efflux pump inh: 0; AHR activator: 16

What do the screens show for `CCN1CCN(c2ccc(NC(=O)c3ccc4c(c3)OCCO4)cc2C)CC1`?
SMARCA2 act: 11*; Tb MetRS inh: 0; H9c2 TAG inh: 3; SMARCA2 act conf: 7; VP16 Luc act: 7.9*

Results for C=CCN1C(=O)[C@@H](CC(=O)N2CCCC2)[C@]2(C(=O)OC)CCCCC=C12 ?
SMARCA2 act: 0

Results for CCOc1ccccc1C(=O)N1CCC(Oc2cccnc2)CC1 ?
SMARCA2 act: 1

Results for COC(=O)[C@]12C[C@H](CC(=O)NCCc3ccccc3OC)C(=O)N(CCC3=CCCCC3)C1=C[C@H](C(C)(C)C)O[C@@H]2C ?
SMARCA2 act: -4

What do the screens show for `Fc1ccc(/C=N/Nc2nccnc2Cl)cc1`?
SMARCA2 act: 9.5*; Tb MetRS inh: -2; Efflux pump inh: 0; AHR activator: 18; SMARCA2 act conf: 8.4*; VP16 Luc act: 7.8*

Results for COc1ccc(-c2nnc(SCC(=O)Nc3cccc(Cl)c3)o2)cc1 ?
SMARCA2 act: 12*; Tb MetRS inh: -1; H9c2 TAG inh: 9; Efflux pump inh: 0; AHR activator: -2; SMARCA2 act conf: 1; VP16 Luc act: 7.2*

Results for O=C(c1cc2c(c(-c3cccc(-c4ccncc4)c3)n1)[C@@H](CCO)N(C(=O)c1ccc3c(c1)OCO3)C2)N1CCOCC1 ?
SMARCA2 act: 8.1*; Tb MetRS inh: -1; SMARCA2 act conf: 9.2*; VP16 Luc act: 0

How did O=C(COc1ccc(Br)cc1Br)NNC(=O)c1cccs1 do in these assays?
SMARCA2 act: 10*; Tb MetRS inh: 0; Efflux pump inh: 0; AHR activator: 4; SMARCA2 act conf: 7; VP16 Luc act: 8.8*

Results for O=C(C[C@H]1C[C@H](C(=O)N2CCCCC2)[C@@]2(CCc3ccccc3)c3[nH]c4cc(-c5ccco5)ccc4c3CCN2C1=O)NCc1ccco1 ?
SMARCA2 act: -2; Tb MetRS inh: -2; H9c2 TAG inh: 37; Efflux pump inh: 0

How did O=C1C[C@@H](c2ccccc2)N=C2N(CC3CC3)C/C(=C/c3ccccc3)N12 do in these assays?
SMARCA2 act: -3

What do the screens show for `Cc1ccc(N=C2NC(=O)/C(=C\c3ccco3)S2)cc1`?
SMARCA2 act: 3; Tb MetRS inh: 0; H9c2 TAG inh: 2; Efflux pump inh: 0; AHR activator: 20

What do the screens show for `COc1ccc(NS(=O)(=O)c2cccc(C(=O)NNC(=O)CNC(=O)c3ccccc3F)c2)cc1`?
SMARCA2 act: 8.2*; Tb MetRS inh: 0; H9c2 TAG inh: -14; Efflux pump inh: 0; AHR activator: -1; SMARCA2 act conf: -4; VP16 Luc act: 0

How did c1ccc(-c2c[nH]c3cccc(C4CCCCC4)c23)cc1 do in these assays?
SMARCA2 act: -1

What do the screens show for `CCc1ccccc1OCC(=O)OCC(=O)Nc1cc(C)on1`?
SMARCA2 act: 8.3*; Tb MetRS inh: -1; H9c2 TAG inh: 5; Efflux pump inh: 0; AHR activator: 4; SMARCA2 act conf: -2; VP16 Luc act: 0

How did O=S(=O)(NNc1ccc(Cl)nn1)c1ccc(F)cc1 do in these assays?
SMARCA2 act: 8.4*; Tb MetRS inh: -1; Efflux pump inh: 0; AHR activator: 11; SMARCA2 act conf: 1; VP16 Luc act: 1

Results for CN(C(=O)c1cc(-c2ccccc2)on1)C1CCCCC1 ?
SMARCA2 act: 9.1*; Tb MetRS inh: 0; Efflux pump inh: 0; AHR activator: 3; SMARCA2 act conf: 11*; VP16 Luc act: 9.3*

How did COc1cccc(C(=O)Nc2ccc(NC(=O)c3ccco3)nc2)c1 do in these assays?
SMARCA2 act: 9.7*; Tb MetRS inh: 0; H9c2 TAG inh: 14; Efflux pump inh: 0; AHR activator: -1; SMARCA2 act conf: 12*; VP16 Luc act: 12*

How did COc1ccc(NC(=O)C2CCCN(S(=O)(=O)c3ccc4[nH]c(=O)ccc4c3)C2)cc1OC (stereo not drawn) do in these assays?
SMARCA2 act: 15*; Tb MetRS inh: 0; Efflux pump inh: 0; AHR activator: 0; SMARCA2 act conf: -5; VP16 Luc act: 1

Results for C[C@H](O)[C@@H]1CN2CCc3ccc(-c4ccc5c(c4)OCO5)cc3[C@@H]2C[C@@H]1N(C)CC1CCCCC1 ?
SMARCA2 act: 0

How did CCn1c(O)c(N=Nc2ccc(Cl)c(C(=O)O)c2)c2ccccc21 do in these assays?
SMARCA2 act: 11*; Tb MetRS inh: -1; H9c2 TAG inh: 3; Efflux pump inh: 0; AHR activator: 4; SMARCA2 act conf: -4; VP16 Luc act: 1

What do the screens show for `C[C@H](O)[C@@H]1C(=O)N2CCc3c([nH]c4c(-c5ccc6c(c5)OCO6)cccc34)[C@@H]2C[C@@H]1N(C)C(=O)NC1CCCCC1`?
SMARCA2 act: -3

How did N#C/C(=C/c1ccc(N2CCOCC2)o1)c1nc2ccccc2[nH]1 do in these assays?
SMARCA2 act: 9.7*; Tb MetRS inh: 2; H9c2 TAG inh: -88; Efflux pump inh: 0; AHR activator: 25; SMARCA2 act conf: 16*; VP16 Luc act: 17*

How did Cc1nc2nc(-c3cccs3)cn2nc1C do in these assays?
SMARCA2 act: 10*; Tb MetRS inh: 0; H9c2 TAG inh: 4; Efflux pump inh: 0; AHR activator: 13; SMARCA2 act conf: 11*; VP16 Luc act: 13*

How did NC1=[N+](Cc2ccccc2)C(Cc2ccccc2)C2C(=C3CCCCC3n3c(=O)n(-c4ccccc4)c(=O)n32)N1 (stereo not drawn) do in these assays?
SMARCA2 act: -4

What do the screens show for `CCCc1nc2oc3c(NCCCN(C)C)ncnc3c2c2c1CCCC2`?
SMARCA2 act: 19*; Tb MetRS inh: -1; H9c2 TAG inh: 63*; Efflux pump inh: 0; AHR activator: 1; SMARCA2 act conf: 19*; VP16 Luc act: 1

What do the screens show for `CN(C)CCN1C(=O)c2cccc3cc([N+](=O)[O-])cc(c23)C1=O`?
SMARCA2 act: 15*; Tb MetRS inh: 0; H9c2 TAG inh: 96; SMARCA2 act conf: 11*; VP16 Luc act: 7.2*

What do the screens show for `COc1cc(C=C2C(=O)C=CC2=O)ccc1O`?
SMARCA2 act: -8; Tb MetRS inh: 0

How did COc1cccc(CNC(=O)[C@H]2CCCN2C(=O)[C@H]2CCCN2C(=O)N2CCOCC2)c1 do in these assays?
SMARCA2 act: -1
